ChEMBL document CHEMBL1148447, “Structure-activity study on a novel series of macrocyclic inhibitors of the hepatitis C virus NS3 protease leading to the discovery of BILN 2061” (J Med Chem, 2004)

How the values were obtained:
Hepatitis C virus = assay: Inhibition of hepatitis C virus in a cell based HCV replicon assay.; type: functional, organism-based, Hepacivirus hominis
[1] = Inhibitory concentration against hepatitis C virus NS3 protease; parameters: species or system Hepacivirus hominis
[2] = Area under the plasma concentration-time curve in rats after oral administration at 20 mg/kg; type: ADME, organism-based; parameters: dose 20 mg/kg, route oral; conditions: rat
Procedure, shortened: (§1)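 Rats dosed by oral gavage at 20 mg/kg in PEG400/water (70:30). Cmax and AUC0-∞ were taken from the plasma concentration–time profile.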

[3] = Maximum plasma concentration in rats following oral administration at 20 mg/kg; type: ADME, organism-based; parameters: dose 20 mg/kg, route oral; conditions: rat; procedure, shortened: as §1
[4] = Half-life period in rats after intravenous administration at 5 mg/kg; type: ADME, organism-based; parameters: dose 5 mg/kg, route intravenous; conditions: rat, in vivo
Procedure, shortened: (§2)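 Rats received an intravenous bolus of 5 mg/kg in PEG400/water (70:30). Half-life, Vss and plasma clearance were taken from plasma levels. Bioavailability was derived by comparison with oral gavage dosing at 20 mg/kg in the same vehicle.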

Rattus norvegicus [5] = assay: Bioavailability in rat (dose 5 mg/kg i.v.); type: functional, organism-based; procedure, shortened: as §2
[6] = Maximum plasma concentration in rats after oral administration at 20 mg/kg; type: ADME, organism-based; parameters: dose 20 mg/kg, route oral; conditions: rat; procedure, shortened: as §1
Rattus norvegicus [7] = assay: Plasma clearance after intravenous administration at 5 mg/kg in rats; type: functional; procedure, shortened: as §2
[8] = Vss was determined; type: ADME, organism-based; conditions: rat, in vivo; read-out: Vss; procedure, shortened: as §2
Rattus norvegicus [9] = assay: Bioavailability from rat plasma at a single oral dose of 25 mg/kg; type: ADME, organism-based; conditions: in vivo
[10] = Area under the plasma concentration-time curve in rats after oral administration at 25 mg/kg; type: ADME, organism-based; parameters: dose 25 mg/kg, route oral; conditions: rat, read-out: AUC 0-infinity
[11] = Half-life from rat plasma at a single oral dose of 25 mg/kg; type: ADME, organism-based; parameters: dose 25 mg/kg, route oral
[12] = Area under the plasma concentration-time curve in rats following oral administration at 20 mg/kg; type: ADME, organism-based; parameters: dose 20 mg/kg, route oral; conditions: rat; procedure, shortened: as §1

EC50 (Hepatitis C virus) | IC50 [1] | SMILES | other results
1.1 nM | 2.2 nM | COc1ccc2c(O[C@@H]3C[C@H]4C(=O)N[C@]5(C(=O)O)C[C@H]5/C=C\CCCCC[C@H](NC(=O)OC5CCCC5)C(=O)N4C3)cc(-n3cccn3)nc2c1 | 
 | 170 nM | C=C[C@@H]1C[C@]1(NC(=O)C1CC(Oc2ccnc3ccccc23)CN1C(=O)[C@@H](NC(=O)[C@@H](NC(C)=O)c1ccccc1)C(C)C)C(=O)O (single isomer, unassigned) | 
9.5 nM | 5.1 nM | COc1ccc2c(O[C@@H]3C[C@H]4C(=O)N[C@]5(C(=O)O)C[C@H]5/C=C\CCCCC[C@H](NC(=O)OC(C)(C)C)C(=O)N4C3)cc(-n3cccc3)nc2c1 | 
3.9 nM | 5.5 nM | COc1ccc2c(O[C@@H]3C[C@H]4C(=O)N[C@]5(C(=O)O)C[C@H]5/C=C\CCCCC[C@H](NC(=O)OC(C)(C)C)C(=O)N4C3)cc(-n3cccn3)nc2c1 | 
20 nM | 1.4 nM | COc1ccc2c(O[C@@H]3C[C@H]4C(=O)N[C@]5(C(=O)O)C[C@H]5/C=C\CCCCC[C@H](NC(=O)N[C@H](C)C(C)(C)C)C(=O)N4C3)cc(-c3csc(NC(C)=O)n3)nc2c1 | 
 | 13 nM | C=C[C@@H]1C[C@]1(NC(=O)C1CC(Oc2cc(-c3ccccc3)nc3ccccc23)CN1C(=O)[C@@H](NC(=O)[C@@H](NC(C)=O)c1ccccc1)C(C)C)C(=O)O (single isomer, unassigned) | 
4.5 nM | 4.8 nM | COc1ccc2c(O[C@@H]3C[C@H]4C(=O)N[C@]5(C(=O)O)C[C@H]5/C=C\CCCCC[C@H](NC(=O)OC(C)(C)C)C(=O)N4C3)cc(-c3csc(NC(C)=O)n3)nc2c1 | AUC [2]: 0.3 µM·h; Cmax [3]: 300 nM; half-life [4]: 48 min; bioavailability (Rattus norvegicus [5]): 8%
 | 3 nM | COc1ccc2c(O[C@@H]3C[C@H]4C(=O)N[C@]5(C(=O)O)C[C@H]5/C=C\CCCCC[C@H](NC(=O)OC5CCCC5)C(=O)N4C3)cc(-c3csc(NC(C)C)n3)nc2c1 [CILUPREVIR] | AUC [2]: 12.5 µM·h; Cmax [6]: 2500 nM; C1 (Rattus norvegicus [7]): 13 mL/min/kg; half-life [4]: 78 min; Vd [8]: 1 L/kg; bioavailability (Rattus norvegicus [5]): 42%
0.6 nM | 2.8 nM | COc1ccc2c(O[C@@H]3C[C@H]4C(=O)N[C@]5(C(=O)O)C[C@H]5/C=C\CCCCC[C@H](NC(=O)OC5CCC5)C(=O)N4C3)cc(-c3csc(NC(C)=O)n3)nc2c1 | 
1900 nM | 0.5 nM | C=C[C@@H]1C[C@]1(NC(=O)[C@@H]1C[C@@H](Oc2cc(-c3ccccc3)nc3ccccc23)CN1C(=O)[C@@H](NC(=O)[C@@H](NC(=O)[C@@H](CCC(=O)O)NC(=O)[C@H](CC(=O)O)NC(C)=O)c1ccccc1)C(C)(C)C)C(=O)O | 
0.4 nM | 2.5 nM | COc1ccc2c(O[C@@H]3C[C@H]4C(=O)N[C@]5(C(=O)O)C[C@H]5/C=C\CCCCC[C@H](NC(=O)OC5CCCC5)C(=O)N4C3)cc(-c3csc(NC(C)=O)n3)nc2c1 | 
39 nM | 14 nM | COc1ccc2c(O[C@@H]3C[C@H]4C(=O)N[C@]5(C(=O)O)C[C@H]5/C=C\CCCCC[C@H](NC(=O)OC(C)(C)C)C(=O)N4C3)cc(-n3cnc(C)c3)nc2c1 | 
0.8 nM | 2.5 nM | CNc1nc(-c2cc(O[C@@H]3C[C@H]4C(=O)N[C@]5(C(=O)O)C[C@H]5/C=C\CCCCC[C@H](NC(=O)OC5CCCC5)C(=O)N4C3)c3ccc(OC)cc3n2)cs1 | 
1200 nM | 24 nM | COc1ccc2c(O[C@@H]3C[C@H]4C(=O)N[C@]5(C(=O)O)C[C@H]5/C=C\CCCCC[C@H](NC(=O)OC(C)(C)C)C(=O)N4C3)ccnc2c1 | 
77 nM | 11 nM | COc1ccc2c(O[C@@H]3C[C@H]4C(=O)N[C@]5(C(=O)O)C[C@H]5/C=C\CCCCC[C@H](NC(=O)OC(C)(C)C)C(=O)N4C3)cc(-c3ccccc3)nc2c1 | F (Rattus norvegicus [9]): 2%; AUC [10]: 0.2 µM·h; half-life [11]: 24 min
1.6 nM | 3.5 nM | COc1ccc2c(O[C@@H]3C[C@H]4C(=O)N[C@]5(C(=O)O)C[C@H]5/C=C\CCCCC[C@H](NC(=O)OC5CCCC5)C(=O)N4C3)cc(-c3csc(N)n3)nc2c1 | 
3.2 nM | 5.5 nM | COc1ccc2c(O[C@@H]3C[C@H]4C(=O)N[C@]5(C(=O)O)C[C@H]5/C=C\CCCCC[C@H](NC(=O)OC(C)(C)C)C(=O)N4C3)cc(-c3csc(N)n3)nc2c1 | 
20 nM | 22 nM | COc1ccc2c(O[C@@H]3C[C@H]4C(=O)N[C@]5(C(=O)O)C[C@H]5/C=C\CCCCC[C@H](NC(=O)OC(C)(C)C)C(=O)N4C3)cc(-n3cc(C)cn3)nc2c1 | 
6 nM | 6.4 nM | CNc1nc(-c2cc(O[C@@H]3C[C@H]4C(=O)N[C@]5(C(=O)O)C[C@H]5/C=C\CCCCC[C@H](NC(=O)OC(C)(C)C)C(=O)N4C3)c3ccc(OC)cc3n2)cs1 | 
13 nM | 4.7 nM | COc1ccc2c(O[C@@H]3C[C@H]4C(=O)N[C@]5(C(=O)O)C[C@H]5/C=C\CCCCC[C@H](NC(=O)OC(C)(C)C)C(=O)N4C3)cc(-n3ccnc3)nc2c1 | 
1 nM | 2.9 nM | CCNc1nc(-c2cc(O[C@@H]3C[C@H]4C(=O)N[C@]5(C(=O)O)C[C@H]5/C=C\CCCCC[C@H](NC(=O)OC5CCCC5)C(=O)N4C3)c3ccc(OC)cc3n2)cs1 | Cmax [3]: 1000 nM; AUC [12]: 7.2 µM·h
200 nM | 12 nM | COc1ccc2c(O[C@@H]3C[C@H]4C(=O)N[C@]5(C(=O)O)C[C@H]5/C=C\CCCCC[C@H](NC(=O)OC(C)(C)C)C(=O)N4C3)cc(-c3nnc(C)o3)nc2c1 | 
1.2 nM | 2.2 nM | COc1ccc2c(O[C@@H]3C[C@H]4C(=O)N[C@]5(C(=O)O)C[C@H]5/C=C\CCCCC[C@H](NC(=O)OC5CCCC5)C(=O)N4C3)cc(-n3ccc(C)n3)nc2c1 | 
3.4 nM | 3.6 nM | COc1ccc2c(O[C@@H]3C[C@H]4C(=O)N[C@]5(C(=O)O)C[C@H]5/C=C\CCCCC[C@H](NC(=O)OC5CCCC5)C(=O)N4C3)cc(-n3cccc3)nc2c1 | 
4 nM | 3 nM | COc1ccc2c(O[C@@H]3C[C@H]4C(=O)N[C@]5(C(=O)O)C[C@H]5/C=C\CCCCC[C@H](NC(=O)OC(C)(C)C)C(=O)N4C3)cc(-n3ccc(C)n3)nc2c1 | 
